Source: ChEMBL document CHEMBL4706482, “Structural optimization of aminopyrimidine-based CXCR4 antagonists” (Eur J Med Chem, 2020)
The source made the active and inactive calls. No cut-off for these calls is given here.

Columns and labels:
[1] = target: T1, C-X-C chemokine receptor type 4 (Homo sapiens, UniProt P61073); assay: Antagonist activity at CXCR4 in human HPBALL cells assessed as inhibition of APC-conjugate clone 12G5 antibody signal incubated for 3 hrs by flow cytometric analysis; type: cell-based
Target sequence in this assay (P61073 whole entry): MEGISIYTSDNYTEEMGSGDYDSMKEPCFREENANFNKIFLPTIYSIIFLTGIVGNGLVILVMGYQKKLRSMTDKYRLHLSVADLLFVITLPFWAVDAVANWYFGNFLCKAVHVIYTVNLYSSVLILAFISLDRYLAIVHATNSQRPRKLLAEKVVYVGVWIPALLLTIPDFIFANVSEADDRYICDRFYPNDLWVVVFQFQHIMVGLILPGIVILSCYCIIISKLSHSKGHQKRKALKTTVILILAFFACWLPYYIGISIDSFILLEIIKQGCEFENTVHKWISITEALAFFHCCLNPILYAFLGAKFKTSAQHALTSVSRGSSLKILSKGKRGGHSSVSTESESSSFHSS

[2] = target: Voltage-gated inwardly rectifying potassium channel KCNH2 (Homo sapiens, UniProt Q12809); assay: Inhibition of human ERG stably expressed in CHO cells after 4 mins; type: cell-based
Chain of Voltage-gated inwardly rectifying potassium channel KCNH2 (Q12809 whole entry): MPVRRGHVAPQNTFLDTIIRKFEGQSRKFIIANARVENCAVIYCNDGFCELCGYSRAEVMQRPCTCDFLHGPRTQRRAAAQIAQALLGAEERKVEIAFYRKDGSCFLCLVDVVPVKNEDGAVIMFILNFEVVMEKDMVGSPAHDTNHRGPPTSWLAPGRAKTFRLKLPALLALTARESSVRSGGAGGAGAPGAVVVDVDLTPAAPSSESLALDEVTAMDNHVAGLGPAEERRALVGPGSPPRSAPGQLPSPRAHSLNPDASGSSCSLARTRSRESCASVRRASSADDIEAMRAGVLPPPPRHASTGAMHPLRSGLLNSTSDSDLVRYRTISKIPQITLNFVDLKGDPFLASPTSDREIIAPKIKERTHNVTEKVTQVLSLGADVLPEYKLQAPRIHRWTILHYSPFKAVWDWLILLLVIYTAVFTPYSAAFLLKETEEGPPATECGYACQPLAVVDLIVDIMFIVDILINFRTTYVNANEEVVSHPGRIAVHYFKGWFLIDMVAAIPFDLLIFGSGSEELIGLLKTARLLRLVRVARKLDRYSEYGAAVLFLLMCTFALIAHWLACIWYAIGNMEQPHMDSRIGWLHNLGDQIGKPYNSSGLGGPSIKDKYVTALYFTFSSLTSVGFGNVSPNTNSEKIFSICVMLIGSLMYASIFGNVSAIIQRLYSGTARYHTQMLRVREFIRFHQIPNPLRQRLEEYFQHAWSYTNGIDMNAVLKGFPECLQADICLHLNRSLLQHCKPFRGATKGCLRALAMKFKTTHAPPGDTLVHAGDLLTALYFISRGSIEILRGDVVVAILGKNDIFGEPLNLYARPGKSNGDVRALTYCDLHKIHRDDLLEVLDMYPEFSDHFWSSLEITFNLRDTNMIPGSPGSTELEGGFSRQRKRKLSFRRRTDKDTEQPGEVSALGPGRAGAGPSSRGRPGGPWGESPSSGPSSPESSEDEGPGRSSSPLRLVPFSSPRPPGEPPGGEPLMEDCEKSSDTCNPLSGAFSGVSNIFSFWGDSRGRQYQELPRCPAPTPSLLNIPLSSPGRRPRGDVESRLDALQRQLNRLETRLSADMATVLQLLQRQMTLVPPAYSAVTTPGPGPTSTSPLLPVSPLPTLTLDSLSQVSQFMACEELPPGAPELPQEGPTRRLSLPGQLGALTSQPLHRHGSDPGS
Method in brief: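 hERG-expressing CHO cells on automated QPatch. Holding potential -80 mV, 500 ms step to +20 mV, tail current measured at -50 mV, pulses every 20 s. External solution 4 mM K⁺, 1 mM Mg²⁺, 2 mM Ca²⁺. Effect quantified 4 min after compound application.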

[3] = Apparent permeability across apical to basal side in human Caco2 cells at 10 uM after 90 mins by LC-MS/MS analysis; type: ADME, cell-based; details: Caco-2
Method in brief: (§1)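 Caco-2 cells grown 21–28 days on polycarbonate inserts. TEER and Lucifer Yellow checked before and after the assay. Compound at 10 µM in HBSS with 25 mM HEPES, pH 7.4, tested A-B and B-A, 37 °C for 90 min. Samples quantified by LC-MS/MS against a standard curve.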

[4] = Efflux ratio in across basolateral to apical side over apical to basolateral side in human Caco2 cells at 10 uM after 90 mins by LC-MS/MS analysis; type: ADME, cell-based; details: Caco-2; method in brief: as §1
[5] = Protein binding in mouse plasma; type: ADME, cell-free; details: read-out: PPB (converted)
[6] = Protein binding in rat plasma; type: ADME, cell-free; details: read-out: PPB (converted)
[7] = Half life in rat liver microsomes at 1 uM preincubated for 10 mins followed by NADPH addition and measured up to 60 mins by LC-MS/MS analysis; type: ADME, Microsome; details: time <=70 min
[8] = Intrinsic clearance in rat liver microsomes at 1 uM preincubated for 10 mins followed by NADPH addition and measured up to 60 mins by LC-MS/MS analysis; type: ADME, Microsome; details: time <=70 min, read-out: CLH
[9] = Protein binding in human plasma; type: ADME, cell-free; details: read-out: PPB
[10] = target: CYP3A4 (Homo sapiens, UniProt P08684); assay: Inhibition of CYP3A4 in human liver microsomes using midazolam as substrate at 10 uM preincubated for 10 mins followed by NADPH addition and measured after 10 mins by LC-MS/MS analysis relative to control; type: ADME; details: probe midazolam, time 20 min
Chain of CYP3A4 (P08684 whole entry): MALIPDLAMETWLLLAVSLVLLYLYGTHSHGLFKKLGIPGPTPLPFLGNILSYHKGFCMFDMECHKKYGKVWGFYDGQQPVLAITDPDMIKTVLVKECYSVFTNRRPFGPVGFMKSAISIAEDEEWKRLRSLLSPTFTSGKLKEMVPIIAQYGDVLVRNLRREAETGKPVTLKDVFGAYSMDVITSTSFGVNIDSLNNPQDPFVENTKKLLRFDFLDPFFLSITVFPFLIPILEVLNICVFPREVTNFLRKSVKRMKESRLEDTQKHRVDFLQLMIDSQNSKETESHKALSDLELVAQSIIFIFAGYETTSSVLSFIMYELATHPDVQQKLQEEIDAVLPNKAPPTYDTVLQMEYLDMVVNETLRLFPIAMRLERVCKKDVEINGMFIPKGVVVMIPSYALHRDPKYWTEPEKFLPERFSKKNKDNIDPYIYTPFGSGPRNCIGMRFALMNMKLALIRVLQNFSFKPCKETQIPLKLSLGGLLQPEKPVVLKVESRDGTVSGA
Method in brief: (§2)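 Human liver microsomes 0.2 mg/mL in 100 mM phosphate, pH 7.4, compound 10 µM, probe substrate midazolam 1 µM (CYP3A4) or dextromethorphan 5 µM (CYP2D6). After a 10 min preincubation, reaction started with 1 mM NADPH, 37 °C for 10 min, then stopped with cold acetonitrile. Metabolites quantified by LC-MS/MS. Triplicate incubations.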

[11] = target: T2, C-C chemokine receptor type 6 (Homo sapiens) (UniProt P51684); assay: Antagonist activity at CCR6 in human CD4-positive cells assessed as inhibition of CCL20-induced calcium signal up to 10000 nM by FLIPR assay; type: functional, cell-based; details: CD4+ve Th, dose nM <=10000
T2 sequence (whole entry): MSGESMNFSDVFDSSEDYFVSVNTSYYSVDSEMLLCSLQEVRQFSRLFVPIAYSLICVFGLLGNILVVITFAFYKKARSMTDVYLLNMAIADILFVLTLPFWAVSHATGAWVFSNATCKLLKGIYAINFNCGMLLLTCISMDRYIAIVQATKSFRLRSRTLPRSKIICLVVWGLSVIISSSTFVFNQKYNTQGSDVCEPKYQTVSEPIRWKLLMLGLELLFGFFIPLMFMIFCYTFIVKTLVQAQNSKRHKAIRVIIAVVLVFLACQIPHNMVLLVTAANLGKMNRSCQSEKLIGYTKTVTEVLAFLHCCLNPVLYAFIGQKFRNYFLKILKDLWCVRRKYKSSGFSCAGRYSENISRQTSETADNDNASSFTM
Method in brief: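 Cryopreserved activated human CD4+ CCR6-enriched T cells at 2.5×10^6/mL in HBSS/20 mM HEPES/0.005% P-104, loaded with Calcium 4 dye. Compound final 10 µM to 0.035 nM in 0.5% DMSO, followed by CCL20 stimulation. Calcium flux read on FLIPR Tetra. % effect taken relative to on-plate controls; IC50 from a four-parameter logistic fit.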

[12] = target: T3, C-X-C chemokine receptor type 1 (Homo sapiens) (UniProt P25024); assay: Antagonist activity at CXCR1 (unknown origin) stably expressed in HEK293 cells assessed as reduction in IL-8-induced intracellular calcium change up to 10000 nM incubated for 15 mins followed by IL-8-stimulation and measured after 15 mins by cAMP-d2/Eu-Anti-cAM based fluorescence assay; type: functional, cell-based; details: dose nM <=10000, time 30.0 min, in the assay text read “intracellular cAMP change” for “intracellular calcium change”
T3 sequence (whole entry): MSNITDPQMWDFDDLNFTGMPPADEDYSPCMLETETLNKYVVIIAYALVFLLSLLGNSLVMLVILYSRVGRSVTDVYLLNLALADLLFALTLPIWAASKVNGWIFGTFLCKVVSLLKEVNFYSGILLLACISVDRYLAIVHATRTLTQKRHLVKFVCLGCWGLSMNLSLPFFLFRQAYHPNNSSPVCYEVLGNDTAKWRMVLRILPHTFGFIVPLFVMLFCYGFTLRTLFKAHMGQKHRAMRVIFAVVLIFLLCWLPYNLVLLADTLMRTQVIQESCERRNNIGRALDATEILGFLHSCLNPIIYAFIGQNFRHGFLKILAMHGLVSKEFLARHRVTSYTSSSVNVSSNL
Method in brief: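 HEK293 cells overexpressing CXCR1, trypsin-dissociated, 2000 cells/well. Compound in a 10-point 4-fold series, 15 min at rt, then forskolin 4.4 µM plus IL-8 100 nM (in the added solution) for 15 min at rt. cAMP measured with cAMP-d2/Eu-anti-cAMP HTRF, 60 min at rt, read at 665/615 nm.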

[13] = target: T1, C-X-C chemokine receptor type 4; assay: Antagonist activity at CXCR4 in human CD4-positive T cells assessed as inhibition of CXCL12-induced calcium signal incubated for 20 mins by FLIPR assay; type: functional, cell-based, CD4+ve Th
Target sequence in this assay (P61073 whole entry): as the sequence (P61073 whole entry) above

[14] = test system: MEF; assay: Cytotoxicity against MEF cells assessed as reduction in cell viability up to 1000 nM by CellTiter-Glo assay; type: cell-based; details: mouse
Method in brief: (§3)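 Cell viability measured with CellTiter-Glo ATP luminescence at compound concentrations up to 1000 nM.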

[15] = target: CYP2D6 (Homo sapiens, UniProt P10635); assay: Inhibition of CYP2D6 in human liver microsomes using dextromethorphan as substrate at 10 uM preincubated for 10 mins followed by NADPH addition and measured after 10 mins by LC-MS/MS analysis relative to control; type: ADME; details: probe dextromethorphan, time 20 min; method in brief: as §2
Chain of CYP2D6 (P10635 whole entry): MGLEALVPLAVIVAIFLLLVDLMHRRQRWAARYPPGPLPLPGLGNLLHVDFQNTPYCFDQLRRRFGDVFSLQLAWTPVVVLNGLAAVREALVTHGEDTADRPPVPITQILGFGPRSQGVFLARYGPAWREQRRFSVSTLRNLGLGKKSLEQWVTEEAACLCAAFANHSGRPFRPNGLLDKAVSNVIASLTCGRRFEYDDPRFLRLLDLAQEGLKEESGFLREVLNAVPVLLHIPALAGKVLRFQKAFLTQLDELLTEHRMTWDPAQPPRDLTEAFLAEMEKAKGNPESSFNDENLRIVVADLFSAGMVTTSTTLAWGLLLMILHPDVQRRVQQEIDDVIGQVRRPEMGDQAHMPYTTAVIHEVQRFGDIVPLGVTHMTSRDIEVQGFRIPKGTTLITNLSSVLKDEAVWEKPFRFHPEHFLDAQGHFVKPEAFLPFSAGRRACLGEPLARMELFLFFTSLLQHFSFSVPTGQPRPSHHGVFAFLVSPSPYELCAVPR

[16] = test system: Hepa1-6; assay: Cytotoxicity against […] cells assessed as reduction in cell viability up to 1000 nM by CellTiter-Glo assay; type: functional, cell-based; details: dose nM <=1000
[17] = test system: L929; assay: Cytotoxicity against mouse L929 cells assessed as reduction in cell viability up to 1000 nM by CellTiter-Glo assay; type: cell-based
[18] = test system: MDA-MB-231; assay: Cytotoxicity against human MDA-MB-231 cells assessed as reduction in cell viability up to 1000 nM by CellTiter-Glo assay; type: functional, cell-based; details: dose nM <=1000; method in brief: as §3
[19] = target: T1, C-X-C chemokine receptor type 4; assay: Antagonist activity at CXCR4 in human MDA-MB-231 cells assessed as inhibition of CXCL12-mediated chemotaxis at 100 nM after 22 hrs by transwell assay; details: filed as antagonist
Target sequence in this assay (P61073 whole entry, looked up): as the sequence (P61073 whole entry) above

Structure (SMILES)	IC50 [1] [nM]	also measured
Cc1nc(CN(C)[C@H]2CCCc3cccnc32)cc(N2CCN(C)[C@H](C)C2)n1	8.3	–
Cc1nc(CN(C)C2CCCc3cccnc32)c(F)c(N2CCN(C)CC2)n1 (racemic)	12	–
CN1CCN(c2cc(CN(C)C3CCCc4cccnc43)nc(N(C)C)n2)CC1 (racemic)	> 10000	–
Cc1nc(CN(C)[C@H]2CCCc3cccnc32)cc(N2CCN(C)C[C@@H]2C)n1	14	–
CNc1nc(CN(C)C2CCCc3cccnc32)cc(N2CCN(C)CC2)n1 (racemic)	58	–
CN1CCN(c2cc(CN(C)C3CCCc4cccnc43)nc(N(C)CCO)n2)CC1 (racemic)	792	–
COc1nc(CN(C)C2CCCc3cccnc32)cc(N2CCN(C)CC2)n1 (racemic)	25	–
CC(C)Oc1nc(CN(C)C2CCCc3cccnc32)cc(N2CCN(C)CC2)n1 (racemic)	151	–
CCN1CCN(c2cc(CN(C)[C@H]3CCCc4cccnc43)nc(C)n2)CC1	10	–
Cc1nc(CN(C)[C@H]2CCCc3cccnc32)cc(N2C[C@@H](C)N(C)[C@@H](C)C2)n1	8.3	–
Cc1nc(CN(C)[C@H]2CCCc3cccnc32)cc(N2CCC(N3CCN(C)CC3)CC2)n1	96	–
CCOc1nc(CN(C)C2CCCc3cccnc32)cc(N2CCN(C)CC2)n1 (racemic)	78	–
Cc1nc(CN(C)C2CCCc3cccnc32)cc(N2CCN(C)CC2)n1 (racemic)	12	–
CN1CCN(c2cc(CN(C)C3CCCc4cccnc43)nc(-c3cnn(C)c3)n2)CC1 (racemic)	1290	–
Cc1nc(CN(C)[C@H]2CCCc3cccnc32)cc(N2CCN(C)CC2)n1	8.8	IC50 [2]: 8000 nM; Papp A→B at 1.5 h, 10 µM [3]: 270 nm/s; efflux ratio at 1.5 h, 10 µM [4]: 0.86; fraction unbound [5]: 0.11; fraction unbound [6]: 0.18; half-life at 1 µM [7]: 1.6 min; CLint scaled at 1 µM [8]: 94 L/h/kg; fraction unbound [9]: 0.01; inhibition at 10 min, 10 µM [10]: 48%; Activity [11]: inactive; Activity [12]: inactive; IC50 [13]: 0.02 nM; Activity [14]: Non-Toxic; inhibition at 10 min, 10 µM [15]: 57%; Activity [16]: inactive; Activity [17]: Non-Toxic; Activity [18]: inactive; Activity [19]: Active
Cc1nc(CN(C)[C@H]2CCCc3cccnc32)cc(N2CCN(C)C[C@H]2C)n1	21	–
CCNc1nc(CN(C)C2CCCc3cccnc32)cc(N2CCN(C)CC2)n1 (racemic)	105	–
Cc1nc(CN(C)[C@H]2CCCc3cccnc32)cc(N(C)CCO)n1	> 10000	–
Cc1nc(CN(C)[C@H]2CCCc3cccnc32)cc(N2CCN(C)[C@@H](C)C2)n1	14	–
CN1CCN(c2cc(CN(C)C3CCCc4cccnc43)nc(N3CCOCC3)n2)CC1 (racemic)	2440	–
Cc1nc(CN(C)[C@H]2CCCc3cccnc32)cc(N2CCN(C3CC3)CC2)n1	70	–
Cc1nc(CN(C)[C@H]2CCCc3cccnc32)cc(N2CCN(C3COC3)CC2)n1	130	–
Cc1nc(CN(C)C2CCCc3cccnc32)c(C#N)c(N2CCN(C)CC2)n1 (racemic)	33	–
CN1CCN(c2cc(CN(C)C3CCCc4cccnc43)nc(-c3ccccc3)n2)CC1 (racemic)	2890	–
Cc1nc(CN(C)[C@H]2CCCc3cccnc32)cc(NCCN2CCOCC2)n1	66	–
CC(C)Nc1nc(CN(C)C2CCCc3cccnc32)cc(N2CCN(C)CC2)n1 (racemic)	930	–

Further lines, with some results ahead:

IC50 [1] [nM]	Structure (SMILES)	also measured
25	CCc1nc(CN(C)C2CCCc3cccnc32)cc(N2CCN(C)CC2)n1 (racemic)	–
101	Cc1nc(CN(C)[C@H]2CCCc3cccnc32)cc(N2CCC(N3CCOCC3)CC2)n1	–
36	Cc1nc(CN(C)[C@H]2CCCc3cccnc32)cc(NCCCN2CCOCC2)n1	–
23	CN1CCN(c2cc(CN(C)C3CCCc4cccnc43)nc(C3CC3)n2)CC1 (racemic)	–
18	Cc1nc(CN(C)[C@H]2CCCc3cccnc32)cc(N2CCN3CCC[C@H]3C2)n1	–
17	CCN(Cc1cc(N2CCN(C)CC2)nc(C)n1)C1CCCc2cccnc21 (racemic)	–
23	CN1CCN(c2cc(CN(C)C3CCCc4cccnc43)nc(N)n2)CC1 (racemic)	–
30	Cc1nc(CN(C)[C@H]2CCCc3cccnc32)cc(N2CCN3CCC[C@@H]3C2)n1	–
> 10000	CN1CCN(c2cc(CN(C)C3CCCc4cccnc43)nc(N3CCCC3)n2)CC1 (racemic)	–
293	CN1CCN(c2cc(CN(C)[C@H]3CCCc4cccnc43)nc(C(F)(F)F)n2)CC1	–
51	Cc1nc(CN(CC2CC2)C2CCCc3cccnc32)cc(N2CCN(C)CC2)n1 (racemic)	–
256	CC(C)c1nc(CN(C)C2CCCc3cccnc32)cc(N2CCN(C)CC2)n1 (racemic)	–
